Experimental data of several laboratories.
Protocols differ between the studies behind these lines. pIC50: −log10 of the molar value.
Action: inhibitor
VCP: Transitional endoplasmic reticulum ATPase (VCP, Homo sapiens, UniProt P55072)
P4HB: Protein disulfide-isomerase (P4HB, Homo sapiens, UniProt P07237)
SLC2A9: Solute carrier family 2, facilitated glucose transporter member 9 (SLC2A9, Homo sapiens, UniProt Q9NRM0)
BLK: Tyrosine-protein kinase Blk (BLK, Homo sapiens, UniProt P51451)
HDAC4: Histone deacetylase 4 (HDAC4, Homo sapiens, UniProt P56524)
SLCO1B3 S112A: Solute carrier organic anion transporter family member 1B3 (SLCO1B3, Homo sapiens, UniProt Q9NPD5, S112A)

CC(C)n1c(/C=C/C(O)CC(O)CC(=O)O)c(-c2ccc(F)cc2)c2ccccc21 (centres unmarked)  pIC50 (Solute carrier organic anion transporter family member 1B3 (SLCO1B3, Homo sapiens, UniProt Q9NPD5); transporter uptake; radiometric; 2 min): 6.96
Cc1cc2c(C(N)=O)cccc2n1-c1nc(NCc2ccccc2)c2c(n1)NC(C)CC2 (centres unmarked)  pIC50 (VCP; enzyme activity; ADP detection): 7.41
O=C(O[C@@H]1[C@@H](O)[C@H](Oc2cc(O)c3c(c2)O[C@H](c2ccccc2)CC3=O)O[C@@H]2COC(=O)c3cc(O)c(O)c(O)c3-c3c(cc(O)c(O)c3O)C(=O)O[C@@H]12)c1cc(O)c(O)c(O)c1  pIC50 (P4HB; enzyme activity; fluorescence): 5.82
CCc1oc2cc(F)c(F)cc2c1C(=O)c1cc(Br)c(O)c(Br)c1  pIC50 (SLC2A9; transporter uptake; oocytes): 4.76
CC(C)(/C=C(\C#N)C(=O)N1CCC[C@@H](n2nc(-c3ccc(Oc4ccccc4)cc3F)c3c(N)ncnc32)C1)N1CCN(C2COC2)CC1  pIC50 (BLK; enzyme activity): 9.42
CONC(=O)Cc1c(C)n(-c2nc3c(c(NCc4ccccc4)n2)CCCN3)c2ccccc12  pIC50 (VCP; enzyme activity; ADP detection): 6.75
Oc1ccc(-c2nc(-c3ccncc3)c(-c3ccc(F)cc3)[nH]2)cc1  pIC50 (Tau-tubulin kinase 2 (TTBK2, Homo sapiens, UniProt Q6IQ55); enzyme activity): 5.44
CC#CC(=O)N1CC[C@@H](n2c(=O)n(-c3ccc(Oc4ccccc4)cc3)c3c(N)ncnc32)C1  pIC50 (BLK; enzyme activity): 6.10
CCN(CCO)CCCC(C)Nc1ccnc2cc(Cl)ccc12 (centres unmarked)  pIC50 (Procathepsin L (CTSL, Homo sapiens, UniProt P07711); enzyme activity; fluorescence): 3.63
O=C1C[C@@H](c2ccccc2)Oc2cc(O)cc(O)c21  pIC50 (P4HB; enzyme activity; fluorescence): < 3.30
Cc1cc2c(C(N)=O)cccc2n1-c1nc2c(c(NCc3ccccc3O)n1)CCCN2  pIC50 (VCP; enzyme activity; ADP detection): 7.28
O=C(NO)c1ccc(Cn2cnc3c(Nc4ccc(Cl)cc4)ncnc32)cc1  pIC50 (HDAC4; enzyme activity): 5.51
COc1ccc(N(Cc2csc(-c3ccc(Br)cc3)n2)C(=O)CCCCCC(=O)NO)cc1  pIC50 (HDAC4; enzyme activity): < 5.00
Cc1cc2c(C(N)=O)cccc2n1-c1nc2c(c(NCc3cccc(O)c3)n1)CCCN2  pIC50 (VCP; enzyme activity; ADP detection): 7.85
COc1ccc(N(Cc2csc(-c3ccc(C)cc3)n2)C(=O)CCCCCC(=O)NO)cc1  pIC50 (HDAC4; enzyme activity): < 5.00
CC1(C)NC(=O)N(c2ccc([N+](=O)[O-])c(C(F)(F)F)c2)C1=O  pIC50 (Aldo-keto reductase family 1 member C3 (AKR1C3, Homo sapiens, UniProt P42330); enzyme activity): 5.30
COc1cccc2c1C(=O)c1c(O)c3c(c(O)c1C2=O)C[C@@](O)(C(=O)CO)C[C@@H]3O[C@H]1C[C@H](N)[C@H](O)[C@H](C)O1  pIC50 (SLCO1B3 S112A; transporter uptake; radiometric; 2 min): < 4.00
CCc1oc2ccccc2c1C(=O)c1cc(Br)c(O)c(Br)c1  pIC50 (SLC2A9; transporter uptake; oocytes): 4.06
Cc1cc2c(C(N)=O)cccc2n1-c1nc2c(c(NCc3ccccn3)n1)CCCN2  pIC50 (VCP; enzyme activity; ADP detection): 6.94
O=C(O[C@@H]1Cc2c(O)cc(O)cc2O[C@@H]1c1cc(O)c(O)c(O)c1)c1cc(O)c(O)c(O)c1  pIC50 (P4HB; enzyme activity; fluorescence): 3.61
CN(Cc1cnc2nc(N)nc(N)c2n1)c1ccc(C(=O)N[C@@H](CCC(=O)O)C(=O)O)cc1  pIC50 (SLCO1B3 S112A; transporter uptake; radiometric; 2 min): < 4.00
Clc1ccc(Nc2ccncc2)cc1Cl  pIC50 (G/T mismatch-specific thymine DNA glycosylase (TDG, Homo sapiens, UniProt Q13569); enzyme activity): < 4.00
C[C@H]1CN(C2COC2)CCN1c1ccc(Nc2cc(-c3ccnc(N4CCn5c(cc6c5CC(C)(C)C6)C4=O)c3CO)cn(C)c2=O)nc1  pIC50 (BLK; enzyme activity): < 5.30
N=C(N)c1ccc(OCCCCCOc2ccc(C(=N)N)cc2)cc1  pIC50 (Coagulation factor XIII A chain (F13A1, Homo sapiens, UniProt P00488); enzyme activity; fluorescence): < 4.30
Cc1cc2c(C(=O)O)cccc2n1-c1nc2c(c(NCc3ccccc3)n1)CCCN2  pIC50 (VCP; enzyme activity; ADP detection): 7.49
CC(=O)O[C@H]1C(=O)[C@@]2(C)[C@H]([C@H](OC(=O)c3ccccc3)[C@]3(O)C[C@H](OC(=O)[C@H](O)[C@@H](NC(=O)c4ccccc4)c4ccccc4)C(C)=C1C3(C)C)[C@]1(OC(C)=O)CO[C@@H]1C[C@@H]2O  pIC50 (SLCO1B3 S112A; transporter uptake; radiometric; 2 min): 4.06
